Key:
Enterococcus faecalis [1] = assay: Antimicrobial activity against Enterococcus faecalis HMC 571 assessed as time required to induce sub-MIC effect at 0.2 times MIC exposed for 2 hrs by plate counting method; type: functional
Procedure, shortened: (§1)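 Unexposed Mueller-Hinton broth cultures (about 5 × 10^6 CFU/ml, 35°C) were handled as in the PA-SME set but without the 10× MIC pre-exposure. They were diluted 1:1,000, then given telavancin at final 0.2, 0.3 or 0.4× MIC, with a drug-free control. Viable counts were taken every 2 h until McFarland no. 1 turbidity. Effect duration comes from log10 CFU/ml-time plots; two separate experiments with new inocula.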

Enterococcus faecalis [2] = assay: Antimicrobial activity against Enterococcus faecalis ATCC 29212 assessed as time required to induce sub-MIC effect at 0.2 times MIC exposed for 2 hrs by plate counting method; type: functional; procedure, shortened: as §1

## CCCCCCCCCCNCCN[C@@]1(C)C[C@H](O[C@H]2[C@H](Oc3c4cc5cc3Oc3ccc(cc3Cl)[C@@H](O)[C@@H](NC(=O)[C@@H](CC(C)C)NC)C(=O)N[C@@H](CC(N)=O)C(=O)N[C@H]5C(=O)N[C@H]3C(=O)N[C@H](C(=O)N[C@H](C(=O)O)c5cc(O)c(CNCP(=O)(O)O)c(O)c5-c5cc3ccc5O)[C@H](O)c3ccc(c(Cl)c3)O4)O[C@H](CO)[C@@H](O)[C@@H]2O)O[C@@H](C)[C@H]1O [TELAVANCIN]
Enterococcus faecalis [1]
  PAE: 0.1 h
Enterococcus faecalis [2]
  PAE: 0.7 h
